Screens as filed in PubChem BioAssay.
H69AR inhibit: proliferation blockers of H69AR lung cancer cells, primary screen, cell-based, human, 86K library; H69AR lung tumor viability, ATP luminescence, 72 h; stronger effect = lower value; viability, % at 10 µM; 85,000 compounds, 6% hits; AID 598, 2007;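 active means viability at or below 40%; inactive means viability above 40%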;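 further: multidrug resistant small cell line overexpressing MRP-1 efflux transporter; 100% = mean luminescence of untreated control wells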
Cav32 inh: Cav3.2 calcium influx blockers – cell-based, Fluo-4 calcium fluorescence, FDSS, MLSMR library, primary screen; AID 449739, 2010; Cav3.2-expressing cells; stronger effect = lower value; 100,000 compounds, 4% hits; B-score at 10 µM; Voltage-dependent T-type calcium channel subunit alpha-1H (Homo sapiens), O95180;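 active means single-dose well whose peak fluorescence ratio is a statistical outlier from its plate by either plate-standardised score or position-corrected B-score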
Target sequence (O95180 whole entry, looked up): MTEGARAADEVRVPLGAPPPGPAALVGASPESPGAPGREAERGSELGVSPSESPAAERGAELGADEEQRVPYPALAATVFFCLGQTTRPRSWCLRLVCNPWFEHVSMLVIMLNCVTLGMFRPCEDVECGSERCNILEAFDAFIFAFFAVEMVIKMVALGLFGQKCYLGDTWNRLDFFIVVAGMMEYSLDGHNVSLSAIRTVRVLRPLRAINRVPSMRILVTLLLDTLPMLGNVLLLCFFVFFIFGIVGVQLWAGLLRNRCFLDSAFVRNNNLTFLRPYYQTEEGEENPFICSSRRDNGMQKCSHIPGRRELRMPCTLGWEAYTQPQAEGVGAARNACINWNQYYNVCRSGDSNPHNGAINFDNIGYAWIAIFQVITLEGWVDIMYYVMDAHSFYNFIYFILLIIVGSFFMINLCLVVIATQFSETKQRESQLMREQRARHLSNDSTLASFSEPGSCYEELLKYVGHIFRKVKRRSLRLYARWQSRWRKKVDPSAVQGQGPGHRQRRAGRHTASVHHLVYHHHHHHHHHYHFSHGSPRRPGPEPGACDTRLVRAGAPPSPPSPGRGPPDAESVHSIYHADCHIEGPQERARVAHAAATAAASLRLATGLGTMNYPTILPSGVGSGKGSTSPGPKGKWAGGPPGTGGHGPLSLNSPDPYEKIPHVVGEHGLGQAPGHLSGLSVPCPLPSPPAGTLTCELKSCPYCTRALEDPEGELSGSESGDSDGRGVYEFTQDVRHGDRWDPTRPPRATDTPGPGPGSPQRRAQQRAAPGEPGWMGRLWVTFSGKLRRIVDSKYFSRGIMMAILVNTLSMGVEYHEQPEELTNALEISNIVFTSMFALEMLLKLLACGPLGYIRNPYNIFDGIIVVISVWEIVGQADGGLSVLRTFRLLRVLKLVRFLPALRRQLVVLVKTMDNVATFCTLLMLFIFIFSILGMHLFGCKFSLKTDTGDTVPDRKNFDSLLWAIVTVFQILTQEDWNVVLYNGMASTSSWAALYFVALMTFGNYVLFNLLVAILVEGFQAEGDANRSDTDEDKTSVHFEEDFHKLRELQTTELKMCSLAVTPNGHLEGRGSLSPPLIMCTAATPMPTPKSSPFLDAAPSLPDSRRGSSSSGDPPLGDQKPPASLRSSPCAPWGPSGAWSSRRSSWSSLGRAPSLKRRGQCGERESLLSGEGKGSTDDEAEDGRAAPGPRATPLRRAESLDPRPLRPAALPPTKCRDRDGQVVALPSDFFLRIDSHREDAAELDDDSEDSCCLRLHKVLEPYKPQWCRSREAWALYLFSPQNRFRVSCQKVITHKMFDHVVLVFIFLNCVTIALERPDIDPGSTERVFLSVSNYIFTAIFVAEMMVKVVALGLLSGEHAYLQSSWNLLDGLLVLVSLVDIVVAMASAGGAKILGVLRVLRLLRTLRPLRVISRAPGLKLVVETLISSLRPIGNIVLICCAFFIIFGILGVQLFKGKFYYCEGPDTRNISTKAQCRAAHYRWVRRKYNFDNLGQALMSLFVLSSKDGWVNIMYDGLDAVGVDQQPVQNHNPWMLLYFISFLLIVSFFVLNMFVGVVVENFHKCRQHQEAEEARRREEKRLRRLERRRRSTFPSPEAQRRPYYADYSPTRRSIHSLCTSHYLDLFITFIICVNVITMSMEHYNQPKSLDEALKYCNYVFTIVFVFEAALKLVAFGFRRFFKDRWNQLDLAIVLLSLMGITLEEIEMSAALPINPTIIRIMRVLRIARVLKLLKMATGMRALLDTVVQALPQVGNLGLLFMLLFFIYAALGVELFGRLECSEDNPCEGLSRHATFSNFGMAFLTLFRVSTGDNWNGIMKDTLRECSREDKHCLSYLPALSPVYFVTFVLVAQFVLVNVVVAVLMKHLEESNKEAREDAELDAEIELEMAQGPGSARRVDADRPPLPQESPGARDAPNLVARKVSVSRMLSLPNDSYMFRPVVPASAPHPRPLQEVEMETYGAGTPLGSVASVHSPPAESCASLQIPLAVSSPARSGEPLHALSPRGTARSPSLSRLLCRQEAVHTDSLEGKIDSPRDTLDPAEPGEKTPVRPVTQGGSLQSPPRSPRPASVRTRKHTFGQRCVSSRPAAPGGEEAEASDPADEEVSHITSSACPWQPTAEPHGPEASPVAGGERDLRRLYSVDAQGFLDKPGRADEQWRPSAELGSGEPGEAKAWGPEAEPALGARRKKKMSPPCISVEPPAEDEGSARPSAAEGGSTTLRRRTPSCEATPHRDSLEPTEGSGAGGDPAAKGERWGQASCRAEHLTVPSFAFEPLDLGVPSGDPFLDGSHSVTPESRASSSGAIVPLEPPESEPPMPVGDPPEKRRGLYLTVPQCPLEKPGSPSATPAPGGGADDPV
HUVEC prolif 384: inhibitors of HUVEC proliferation, primary screen, cell-based, 384-well; CellTiter-Glo luminescence, 72 h; stronger effect = lower value; viability, % at 10 µM (by protocol); 86,000 compounds, 1.1% hits; AID 648, 2007;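 active means viability at or below 30%; inactive means viability above 30%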;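 further: 100% = median luminescence of DMSO-only cell control wells on each plate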
HCT116 bCat-KO: primary screen for growth suppressors in beta-catenin knockout HCT116 cells (colon tumor, human); HCT116 beta-catenin knockout viability, CellTiter-Glo, 60 h; stronger effect = lower value; viability, % at 10 µM; 140,000 compounds, 1.5% hits; AID 818, 2007;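 active means viability at or under a set limit, the compound median less 4 SD, cut at about 6% in these data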;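 further: 0% = Hyamine 1622 control at 20 µM and 100% = untreated cell control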
Lung fibro prol: antiproliferative effect on LL 47 fibroblasts – human, LL 47 cells, CellTiter-Glo luminescence, primary screen | LL 47 human lung fibroblast viability, ATP luminescence; stronger effect = lower value | viability, % at 10 µM | AID 719, 2007 | 85,000 compounds, 1.1% hits;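 active means viability at or below 50% in the single dose screen; inactive means viability above 50%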;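 further: compound exposure lasted 72 h before the ATP readout; 100% = median luminescence of untreated cell-only wells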
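test system = LL 47 human lung fibroblasts | amount = 1,150 fibroblasts seeded per well | medium = 15% FBS in IMEM | times = overnight cell rest, 72 h compound treatment at 37 °C | measured by = CellTiter-Glo luminescence measuring cellular ATP | read-out = viability percentage against median untreated-cell control | benchmarks = cell-only wells, no compound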
HCT116 PTEN-null: growth suppression of PTEN-null HCT116, primary screen, cell-based, CellTiter-Glo; 140,000 compounds, 1.2% hits; HCT116 PTEN-null viability, 60 h; stronger effect = lower value; viability, % at 10 µM; AID 827, 2007;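 active means viability at or below a set limit, 4 SD under the median of all tested compounds, cut at about 3.7% in these data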;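 further: PTEN knockout HCT116 line with beta catenin targeted HCT116 as companion control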
* marks the source's active call; other numbers are inactive results; / = no result given. This is a sample that favours compounds with a hit; in the whole collection about 7.1% have one here.

SMILES	H69AR inhibit	Cav32 inh	HUVEC prolif 384	HCT116 bCat-KO	Lung fibro prol	HCT116 PTEN-null
CCc1ccc(OCC(=O)NCCOc2ccccc2)cc1	99	-4.4*	111	96	98	95
O=CN/C=C/c1cc(O)ccc1O	/	0.66	/	/	/	/
CCOc1cc(/C=C/C(=O)c2ccc(C)cc2)ccc1OCC(=O)N(C)C	/	/	/	1.6*	/	1.7*
Cc1ccc(C)c(C(C)NC(=O)C2C3CCC(O3)C2C(=O)O)c1 (centres undefined)	23*	0.36	29*	89	105	93
Cc1ccc(-c2nn(-c3ccccc3)c3[nH]c(=O)c(CNCc4ccccc4)cc23)cc1	92	-3.6*	4.8*	3.5*	72	13
CCN(Cc1ccccc1)C(=O)CSc1nc(C)cc(C)c1C#N	/	-4.1*	/	90	/	92
O=C(CSc1nnc(-c2cccs2)n1Cc1ccco1)Nc1ccc2c(c1)OCO2	108	-0.13	94	98	102	95
CCOc1ccccc1C(=O)Nc1cc(Cl)ccc1O	30*	0.22	50	57	99	66
COc1ccc(CC(=O)Nc2cccc(-c3nnc(-c4cccc(C)c4)o3)c2)cc1OC	41	-5.5	3.2*	111	35*	105
CCc1ccc(C(C)NC(=O)c2ccc(F)cc2)cc1 (centres undefined)	/	-4.1*	/	93	/	100
Cc1[nH]c2ccccc2c1CN1CCc2ccccc2C1	35*	0.3	79	2.2*	63	2.7*
Cc1cc(=O)[nH]c2ccc(Cl)cc12	86	-0.083	24*	98	95	106
c1ccc(-c2cn3nc(-c4ccccc4)sc3n2)cc1	61	/	69	/	80	/
O=C(NCCc1c[nH]c2ccccc12)C(=O)NCC1OCCCN1S(=O)(=O)c1ccccc1 (centres undefined)	/	/	/	88	/	77
Cc1c(C(=O)Nc2ccc(F)cc2)oc2ccc(S(=O)(=O)N3CC(C)CC(C)C3)cc12 (centres undefined)	12*	-0.56	51	2.1*	61	9
CC(C)Oc1ccc(C2C(C(=O)c3ccco3)=C(O)C(=O)N2CCCN(C)C)cc1 (centres undefined)	89	/	92	/	104	/
Cn1c(=O)n(C)c2cc(NC(=O)CCl)ccc21	1.5*	0.62	54	8	42*	5
CCOC(=O)c1nnc(-c2ccccc2)nc1Sc1ccccc1Cl	0.6*	0.7	62	85	87	82
Cc1cc(Cl)c(S(=O)(=O)N2CCCCCC2)cc1OCC(N)=O	107	0.055	86	78	94	66
O=C(Nc1nc(-c2cccs2)c(-c2cccs2)s1)C1CCCC1	/	/	/	60	/	58
CC1CN(C(=O)c2c(Br)cnn2C)CC(C)O1 (centres undefined)	/	/	/	86	/	97
O=C1CC(O)(c2ccccc2)C(c2ccccc2)=C1c1ccccc1 (centres undefined)	71	-5*	84	53	86	55
COc1cc(S(=O)(=O)Nc2cccc(C)c2)ccc1NC(=O)c1ccncc1	/	/	/	74	/	82
Cc1ccc(S(=O)(=O)c2ccc(Cl)cc2)cc1S(=O)(=O)NC(C)C(=O)O (centres undefined)	/	/	/	96	/	103
COc1ccc(OCc2nnc(SCC(=O)N3c4ccccc4Sc4ccc(Cl)cc43)o2)cc1	/	-4.4*	/	85	/	67
SMILES	H69AR inhibit	Cav32 inh	HUVEC prolif 384	HCT116 bCat-KO	Lung fibro prol	HCT116 PTEN-null
Cc1cc(C)nc(SC2CCCCC2NS(=O)(=O)c2ccccc2)n1 (centres undefined)	/	/	/	95	/	101
O=C(N1CCN(c2ccccc2)CC1)C1(c2cccs2)CCOCC1	/	/	/	81	/	78
COc1ccccc1N/C(=N/S(=O)(=O)c1ccc(C)cc1)c1ccc(Cl)cc1	/	-3.8*	/	80	/	67
CCOC(=O)C1=C(C)OC(N)=C(C#N)C1c1cc(Cl)c(OCC(N)=O)c(OC)c1 (centres undefined)	68	-0.13	97	105	96	92
CC(c1ccccc1C(O)c1ccccc1)N(C)C (centres undefined)	/	-0.23	/	92	/	100
CN(C)c1ccc(NC2=C(Cl)C(=O)c3ccccc3C2=O)cc1	/	/	/	1.6*	/	1.5*
CC(C)(C)NC(=O)/C(=C\C=C\c1ccccc1)NC(=O)c1ccc([N+](=O)[O-])cc1	/	/	/	92	/	88
O=C(N/N=C\c1ccc(CNS(=O)(=O)c2ccccc2)o1)C(=O)Nc1ccc(F)cc1	/	/	/	81	/	86
Cc1cc(Nc2ccccc2)nc(NCc2ccccc2)n1	/	/	/	7	/	5
O=C(CSC1CC(=O)N(CCc2ccccc2)C1=O)Nc1ccc(Br)cc1 (centres undefined)	/	-4.8*	/	85	/	94
COc1ccc(NS(=O)(=O)c2c(F)cc(F)c(Cl)c2F)cc1S(=O)(=O)N1CCCCC1	/	/	/	93	/	82
COc1ccccc1N1CCN(C(c2ccc(Cl)cc2)c2nnnn2C(C)(C)C)CC1 (centres undefined)	99	-3.8	101	51	89	46
Cc1nc2ccccc2c(=O)n1/N=C/c1c(O)ccc2oc3c(c12)CCCC3	65	/	77	4.9*	64	3.0*
CCOc1ccc(NC(=O)CSC(N)=O)cc1	15*	-4.7*	47	87	102	97
CC(=O)N=c1n(C)c2ccccc2n1CCOc1ccccc1	/	/	/	105	/	102
CCOc1ccc(NC(=S)N2CCc3cc(OC)c(OC)cc3C2COc2ccc3c(C)cc(=O)oc3c2)cc1 (centres undefined)	/	/	/	87	/	96
CCOc1ccc(-n2nc3c(SCCN4CCCC4)nnc(C)c3c2C)cc1	/	/	/	66	/	60
CCc1ccc(OCC(=O)Nc2cccc3c2CCCC3)cc1	/	/	/	89	/	98
Cc1nn(-c2ccccc2)c(Cl)c1C(=O)Nc1nnc(C2CCCCC2)s1	81	-4.4*	103	81	106	77
Cc1csc(NC(=O)Cc2coc3cc(C)c(C(C)C)cc23)n1	90	-6.1*	62	55	75	55
CC(C(=O)N1CCc2ccccc21)N1CCc2ccccc2C1 (centres undefined)	/	0.063	/	88	/	80
Cc1ccccc1N(CC(=O)N/N=C/c1ccc(Cl)cc1)C(=O)c1ccccc1	/	-5.2*	/	64	/	42
Cc1ccc(C(=O)Nc2nc3ccccc3s2)s1	62	/	86	93	99	99
Cc1cc(C)cc(NS(=O)(=O)c2ccc3c(c2)c(=O)n(C)c(=O)n3C)c1	83	-2.9	34	46	34*	39
CCN1CCc2c(C#N)c(N3CCCCC3)nc(NCc3ccccc3)c2C1	53	-1.4	58	1.2*	90	0.9*
Clc1ccc2[nH]c3c(c2c1)CCc1cn[nH]c1-3	22*	-0.34	46	71	94	72
